Experimental data gathered from unrelated publications.
Compare with care: the assays were run in different laboratories.
Target: Serine/threonine-protein kinase Chk1 (CHEK1, Homo sapiens, UniProt O14757)
Sequence (O14757 1-476, as in one of the studies): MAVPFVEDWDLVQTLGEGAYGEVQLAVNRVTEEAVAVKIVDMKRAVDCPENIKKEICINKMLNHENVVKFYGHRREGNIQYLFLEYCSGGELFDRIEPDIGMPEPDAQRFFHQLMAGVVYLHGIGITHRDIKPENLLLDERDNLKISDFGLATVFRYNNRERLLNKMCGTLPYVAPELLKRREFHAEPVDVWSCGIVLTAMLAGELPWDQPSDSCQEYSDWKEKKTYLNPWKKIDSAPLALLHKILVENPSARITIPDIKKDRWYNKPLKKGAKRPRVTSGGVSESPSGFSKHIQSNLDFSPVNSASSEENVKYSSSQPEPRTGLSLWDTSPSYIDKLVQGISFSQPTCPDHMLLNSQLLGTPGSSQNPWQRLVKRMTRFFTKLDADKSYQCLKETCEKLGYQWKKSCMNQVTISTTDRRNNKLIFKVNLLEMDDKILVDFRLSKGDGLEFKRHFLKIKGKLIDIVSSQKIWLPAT

Compound	effect on	mode	technique	cells	tested at	endpoint	value
FC(F)c1nc2ccccc2n1-c1nc(N2CCOCC2)nc(N2CCOCC2)n1	enzyme activity	inhibitor	–	–	10 µM	remaining activity	90%
COc1cc(Nc2cnc(C#N)c(O[C@H](C)CN(C)C)n2)ncc1-c1cnn(C)c1	enzyme activity	inhibitor	radiometric	–	1 µM	remaining activity	17%
Cc1sc(C(=O)NC2COC2)cc1-n1cc(NC(=O)Nc2c(F)cccc2Cl)cn1	enzyme activity	inhibitor	–	–	10 µM	remaining activity	118%
CCS(=O)(=O)c1cc2cc(C[C@](O)(CC(C)(C)c3ccc(F)cc3C(N)=O)C(F)(F)F)[nH]c2cn1	cell-free assay	–	competition with immobilised ligand	–	1 µM	remaining binding	97%
CCN(CC)CCNC(=O)c1c(C)[nH]c(/C=C2\C(=O)Nc3ccc(F)cc32)c1C	cell-free assay	–	–	–	0.5 µM	remaining signal	29.2%
CO[C@@H](C)c1c(Nc2ccc([C@@H](N(C)C(=O)C3CCS(=O)(=O)CC3)C(F)(F)F)cc2)cnc2cc(Cl)nn12	cell-free assay	–	competition with immobilised ligand	–	1 µM	remaining binding	95%
C[S+]([O-])c1ccc(-c2nc(-c3ccncc3)c(-c3ccc(F)cc3)[nH]2)cc1 (stereo not drawn)	cell-free assay	–	–	–	0.5 µM	remaining signal	97.3%
Nc1c(C(=O)NCc2ccc(C(=O)NCCCC3CCCCC3)cc2)cnn1-c1ccccc1	cell-free assay	–	competition with immobilised ligand	–	0.1 µM	remaining binding	100%
O=C1NC(=O)c2cc(Nc3ccc(F)cc3)c(Nc3ccc(F)cc3)cc21	cell-free assay	–	–	–	0.5 µM	remaining signal	104%
CN(C)C1CCN(CC#Cc2nn(C3CCCC3)c3nc(NCc4ccccc4)ncc23)C1 (stereo not drawn)	enzyme activity	inhibitor	FRET	–	0.1 µM	inhibition	2%
Cc1ccc(C(=O)NCc2ccsc2)cc1C#Cc1cn(C(C)C)c2ncnc(N)c12	enzyme activity	inhibitor	–	–	1 µM	activity vs control	87%
Cn1c(=O)n(-c2ccc(C(C)(C)C#N)cc2)c2c3cc(-c4cnc5ccccc5c4)ccc3ncc21	enzyme activity	inhibitor	–	–	10 µM	remaining activity	146%
Cc1nccc(COC(=O)N2C[C@@H]3[C@@H](CNC(=O)c4ccc5[nH]nnc5c4)[C@@H]3C2)n1	cell-free assay	–	competition with immobilised ligand	–	1 µM	remaining binding	100%
Cc1cnc(NC2CCOCC2)nc1-n1cnc(C(=O)NC(CN)c2cc(F)cc(Cl)c2)c1 (stereo not drawn)	enzyme activity	inhibitor	radiometric	–	1 µM	remaining activity	35%
CCN1CCN(Cc2ccc(NC(=O)c3ccc(C)c(/C=C/c4cnc5[nH]ccc5c4OC)c3)cc2C(F)(F)F)CC1	target engagement in cells	inhibitor	chemoproteomics	A-375	5 µM	inhibition	-51.1%
N#CCCc1ccc2c(c1)-c1[nH]c3ccc([N+](=O)[O-])cc3c1CC(=O)N2	cell-free assay	–	–	–	0.5 µM	remaining signal	45.1%
Nc1ncnc2occ(-c3ccc(NC(=O)Nc4cc(C(F)(F)F)ccc4F)cc3)c12	cell-free assay	inhibitor	–	–	20 µM	remaining signal	100%
Nc1nc(Nc2ccccc2)sc1C(=O)c1c(F)cccc1F	enzyme activity	inhibitor	–	–	10 µM	remaining activity	86%
N#CC1(c2ccccn2)CCN(Cc2cc(C(=O)N3CCCC3)c(=O)n3ccccc23)CC1	cell-free assay	–	competition with immobilised ligand	–	1 µM	remaining binding	90%
COc1cc(/C=C/C(=O)CC(=O)/C=C/c2ccc(O)c(OC)c2)ccc1O	enzyme activity	inhibitor	–	–	1 µM	activity vs control	57%
C[C@@H](c1cccc(C#N)c1)n1cc(Cl)cc(C(N)=O)c1=N	cell-free assay	–	competition with immobilised ligand	–	1 µM	remaining binding	100%
Clc1ccc(Nc2nnc(Cc3ccncc3)c3ccccc23)cc1	cell-free assay	–	–	–	0.5 µM	remaining signal	96.5%
COc1ccc2cc(OCC3(C(=O)O)CN(C(=O)c4ccc(F)cc4)C3)ccc2c1	cell-free assay	–	competition with immobilised ligand	–	1 µM	remaining binding	87%
CC(C)(C)c1nc(-c2cccc(NS(=O)(=O)c3c(F)cccc3F)c2F)c(-c2ccnc(N)n2)s1	enzyme activity	inhibitor	radiometric	–	1 µM	remaining activity	100%
